Results on two compounds are retold here after ChEMBL document CHEMBL1138784, “Rational design, synthesis, and biological evaluation of bis(pyrimido[5,6,1-de]acridines) and bis(pyrazolo[3,4,5-kl]acridine-5-carboxamides) as new anticancer agents” (J Med Chem, 2004).

pIC50: −log10 of the molar value.

Assay [1] deals with MCF7. Kind of assay: Percent growth of breast MCF-7 cell line was determined at 10e-5 M concentration after 48 hr of exposing. It is filed as functional, Homo sapiens.
Assay [2] concerns LoVo. Kind of assay: Cytotoxicity against doxorubicin resistant LoVo cell line was determined against 144 hrs. Format: functional, cell-based. The note with it: Homo sapiens. In outline:
(§1)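 MTT assay on doxorubicin-sensitive LoVo and resistant LoVo/Dx cells, 24 h preincubation, then 1 h or 144 h drug exposure at 37 °C, 5% CO2. IC50 in nM. Resistance index is IC50 on LoVo/Dx divided by IC50 on LoVo.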

Assay [3] deals with SNB-19. Kind of assay: Percent growth of CNS SNB-19 cell line was determined at 10e-8 M concentration after 48 hr of exposing. Format: functional, Homo sapiens. Put shortly: (§2)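 NCI sulforhodamine B screen. Cells seeded by growth rate, 24 h drug-free, then 48 h exposure to 10^-8, 10^-6 or 10^-5 M. Protein-stain optical density expressed as percent growth relative to untreated control (100%); negative values indicate cell kill.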

A short description of assay [4]: Cytotoxicity against human H460M cancer cell line was determined after 1 hr. It is filed as cell-based. The note with it: Cancer cell lines. Put shortly:
(§3)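 MTT colorimetric assay. Cells seeded by growth characteristics and preincubated 24 h, then exposed to drug for 1 h or 144 h at 37 °C, 5% CO2. H460M, MKN45 and PC-3 were grown in RPMI 1640 with 10% FCS. HCT116 was grown in D-MEM with 10% FBS and 2 mM glutamine.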

For assay [5], the system named is MCF7. Kind of assay: Percent growth of breast MCF-7 cell line was determined at 10e-6 M concentration after 48 h of exposing. Format: functional, Homo sapiens.
Another assay deals with Nucleic Acid. Kind of assay: Binding site preference is determined as the ratio of Poly (dA-dT)2 to Poly (dG-dC)2. It is filed as nucleic-acid assay. Put shortly: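 Ethidium displacement fluorometry at pH 7.0 (10 mM Na2HPO4, 10 mM NaH2PO4, 1 mM EDTA) with 1.26 μM ethidium bromide and 1 μM [poly(dA-dT)]2 or [poly(dG-dC)]2, 20 °C. Ex 546 nm, em 595 nm, drug added serially from a DMSO stock. Preference taken from the [AT]/[GC] ratio of C50 values, counted significant only below 0.7 or above 1.3.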

Assay [6] has as its system SNB-19. Kind of assay: Percent growth of CNS SNB-19 cell line was determined at 10e-6 M concentration after 48 hr of exposing. It is filed as functional, Homo sapiens. Put shortly:
as §2

Assay [7] has as its system NCI-H460. Kind of assay: Percent growth of lung NCI-H460 cell line was determined at 10e-5 M concentration after 48 hr of exposing. It is filed as functional, Homo sapiens. In outline: as §2
Assay [8] has as its system DU-145. Kind of assay: Percent growth of prostate DU-145 cell line was determined at 10e-8 M concentration after 48 h of exposing. It is filed as functional, Homo sapiens.
The subject of the next assay is MKN-45. Kind of assay: Cytotoxicity against human MKN45 cancer cell line was determined after 144 hr. The note with it: MKN-45, 144 h. Format: functional, cell-based. Put shortly: as §3
Assay [9] is described as follows: Cytotoxicity against human MKN45 cancer cell line was determined after 1 hr. The note with it: Cancer cell lines. Format: cell-based. In outline:
as §3

The test system of assay [10] is SNB-19. Kind of assay: Percent growth of CNS SNB-19 cell line was determined at 10e-5 M concentration after 48 hr of exposing. It is filed as functional, Homo sapiens. Put shortly:
as §2

A short description of assay [11]: Percent growth of melanoma LOX IMV1 cell line was determined at 10e-8 M concentration after 48 hr of exposing. It is filed as functional, Homo sapiens. Put shortly:
as §2

In assay [12] the test system is OVCAR-4. Kind of assay: Percent growth of ovarian OVCAR-4 cell line was determined at 10e-6 M concentration after 48 hr of exposing. It is filed as functional, Homo sapiens. Put shortly: as §2
Assay [13] has as its system MOLT-4. Kind of assay: Percent growth of leukemia MOLT-4 cell line was determined at 10e-8 M concentration after 48 hr of exposing. Format: functional, Homo sapiens. In outline: as §2
The subject of a further assay is PC-3. Kind of assay: Cytotoxicity against human PC3 cancer cell line was determined after 144 hr. Format: functional, cell-based. The note with it: PC-3, 144 h. Put shortly:
as §3

Assay [14] in a line: Percent growth of melanoma LOX IMV1 cell line was determined at 10e-6 M concentration after 48 hr of exposing. It is filed as functional, Homo sapiens. In outline: as §2
The test system of assay [15] is 786-0. Kind of assay: Percent growth of renal 786-O cell line was determined at 10e-8 M concentration after 48 h of exposing. Format: functional, Homo sapiens. Put shortly:
as §2

The nature of assay [16]: Cytotoxicity against human PC3 cancer cell line was determined after 1 hr. Format: cell-based. The note with it: Cancer cell lines. In outline: as §3
The test system of assay [17] is 786-0. Kind of assay: Percent growth of renal 786-O cell line was determined at 10e-6 M concentration after 48 h of exposing. It is filed as functional, Homo sapiens. In outline:
as §2

The subject of the next assay is HCT-116. Kind of assay: Cytotoxicity against human HCT116 cancer cell line was determined after 144 hr. Format: functional, cell-based. The note with it: HCT-116, 144 h. Put shortly:
as §3

The test system of assay [18] is MCF7. Kind of assay: Percent growth of breast MCF-7 cell line was determined at 10e-8 M concentration after 48 hr of exposing. Format: functional, Homo sapiens.
Assay [19] concerns DU-145. Kind of assay: Percent growth of prostate DU-145 cell line was determined at 10e-6 M concentration after 48 hr of exposing. Format: functional, Homo sapiens.
The test system of assay [20] is SW-620. Kind of assay: Percent growth of colon SW-620 cell line was determined at 10e-8 M concentration after 48 hr of exposing. It is filed as functional, Homo sapiens. Put shortly:
as §2

Assay [21] relates to DU-145. Kind of assay: Percent growth of prostate DU-145 cell line was determined at 10e-5 M concentration after 48 hr of exposing. It is filed as functional, Homo sapiens.
For assay [22], the system named is SW-620. Kind of assay: Percent growth of colon SW-620 cell line was determined at 10e-6 M concentration after 48 hr of exposing. It is filed as functional, Homo sapiens. Put shortly: as §2
For assay [23], the system named is OVCAR-4. Kind of assay: Percent growth of ovarian OVCAR-4 cell line was determined at 10e-8 M concentration after 48 hr of exposing. Format: functional, Homo sapiens. In outline:
as §2

Assay [24] can be described thus: Cytotoxicity against human H460M cancer cell line was determined after 144 hr. It is filed as functional, cell-based. The note with it: Cancer cell lines. Put shortly:
as §3

For another assay, the system named is HT-29. Kind of assay: Cytotoxicity is determined as the concentration required to inhibit the growth of human colon adenocarcinoma (HT-29) cell line. It is filed as functional, cell-based.
Assay [25] in a line: Percent growth of melanoma LOX IMV1 cell line was determined at 10e-5 M concentration after 48 hr of exposing. Format: functional, Homo sapiens. Put shortly:
as §2

For assay [26], the system named is MOLT-4. Kind of assay: Percent growth of leukemia MOLT-4 cell line was determined at 10e-5 M concentration after 48 hr of exposing. Format: functional, Homo sapiens. In outline: as §2
Assay [27] relates to MOLT-4. Kind of assay: Percent growth of leukemia MOLT-4 cell line was determined at 10e-6 M concentration after 48 h of exposing. It is filed as functional, Homo sapiens. In outline:
as §2

For assay [28], the system named is LoVo. Kind of assay: Cytotoxicity against human LoVo cancer cell line was determined after 144 hr. Format: functional, cell-based. In outline: as §1
The test system of assay [29] is OVCAR-4. Kind of assay: Percent growth of ovarian OVCAR-4 cell line was determined at 10e-5 M concentration after 48 hr of exposing. Format: functional, Homo sapiens. Put shortly: as §2
Assay [30] in a line: (§4) Cytotoxicity against human LoVo cancer cell line was determined after 1 hr. It is filed as cell-based. Put shortly:
as §1

Assay [31] relates to LoVo. Kind of assay: Cytotoxicity against doxorubicin resistant LoVo cell line was determined against 1 hour. It is filed as functional, cell-based. The note with it: Homo sapiens. In outline:
as §1

For assay [32], the system named is SW-620. Kind of assay: Percent growth of colon SW-620 cell line was determined at 10e-5 M concentration after 48 hr of exposing. It is filed as functional, Homo sapiens. In outline: as §2
Assay [33] deals with 786-0. Kind of assay: Percent growth of renal 786-O cell line was determined at 10e-5 M concentration after 48 hr of exposing. It is filed as functional, Homo sapiens. Put shortly:
as §2

The test system of assay [34] is LoVo. Kind of assay: Ratio of IC50 against sensitive LoVo cell line and that of doxorubicin resistance LoVo cell line was determined after 1 hr exposure. It is filed as functional, Homo sapiens.
Assay [35] has as its system NCI-H460. Kind of assay: Percent growth of lung NCI-H460 cell line was determined at 10e-8 M concentration after 48 hr of exposing. It is filed as functional, Homo sapiens. In outline: as §2
Assay [36] in a line: Cytotoxicity against human HCT116 cancer cell line was determined after 1 hr. Format: cell-based. The note with it: HCT-116, 1 h. In outline:
as §3

Assay [37] concerns NCI-H460. Kind of assay: Percent growth of lung NCI-H460 cell line was determined at 10e-6 M concentration after 48 hr of exposing. It is filed as functional, Homo sapiens. In outline: as §2
In assay [38] the test system is LoVo. Described as §4. It is filed as functional, cell-based. Put shortly:
as §1

In general, pIC50 refers to the IC50 on a negative log10 scale, so that one unit is a factor of ten. A low value points to a large IC50. As for `CN(C)CCN1Nc2c3ccccc3nc3c(C(=O)NCCCN(C)CCCNC(=O)c4ccc5c6c(c7ccccc7nc46)NN5CCN(C)C)ccc1c23`, the Growth is given as -35% with MCF7 [1]; 40% in the assay with SNB-19 [3]; 2% in the assay with MCF7 [5]; -7% with SNB-19 [6]; -53% with NCI-H460 [7]; 25% in the assay with DU-145 [8]. The Growth is listed as -31% in the assay with SNB-19 [10]; 22% in assay [11]; -17% in the assay with OVCAR-4 [12]; 28% with MOLT-4 [13]; 5% in [14]; 30% in the assay on 786-0 [15]. Also, the Growth is 5% with 786-0 [17]; 18% in the assay with MCF7 [18]; -23% in the assay with DU-145 [19]; 37% with SW-620 [20]; -40% in the assay with DU-145 [21]; 14% in the assay on SW-620 [22]. Further, the Growth with OVCAR-4 [23] is given as 41%; in [25], -57%; in the assay on MOLT-4 [26] it was -27%; in the assay on MOLT-4 [27] it was 7%; in the assay on OVCAR-4 [29], -40%; in the assay with SW-620 [32], -45%. Also, the Growth is -48% with 786-0 [33], 12% in the assay with NCI-H460 [35] and -6% in the assay on NCI-H460 [37]. The pIC50 is 6.40 with LoVo [2]; 8.14 in assay [4]; 9.22 in the assay with MKN-45; 8.17 in [9]; 8.22 with PC-3; 7.92 in assay [16]. Moreover, the negative logarithm of the IC50 (pIC50) is 7.72 with HCT-116; 8.36 in [24]; 8.52 with HT-29; 8.96 in the assay on LoVo [28]; 6.82 in [30]; 5.44 in the assay on LoVo [31]. The compound also showed a negative-log IC50 (pIC50) in assay [36] of 7.92. Also, in the assay on Nucleic Acid, the Binding site preference is 2.1. For the same compound, the Resistance index with LoVo [34] is recorded as 24.

With `COc1cccc2c1C(=O)c1c(O)c3c(c(O)c1C2=O)C[C@@](O)(C(=O)CO)C[C@@H]3O[C@H]1C[C@H](N)[C@H](O)[C@H](C)O1` [DOXORUBICIN], the values for the pIC50 in the assay on LoVo [38], in the assay on LoVo [2] and in the assay on LoVo [31] were 6.09, 5.64 and 5.04, respectively. Also, in the assay with LoVo [34], the Resistance index is 11.
